Consider one compound from ChEMBL document CHEMBL5150073, “Photocaged DNA-Binding Photosensitizer Enables Photocontrol of Nuclear Entry for Dual-Targeted Photodynamic Therapy” (J Med Chem, 2022).

Each structure is given as a SMILES string. Active and inactive are the calls of the source. The calls are words filed in the database; no cut-off is given here.

Data set [1] is described as follows: Aqueous stability of the compound in PBS at pH 7.4 assessed as hydrolysis of carbamate to release 3-bromo-2-(4-carbamimidoylphenyl)-1H-indole-6-carboxamidine at 0.8 uM incubated for 3 hrs by fluorescence based analysis. The data set is classed as physicochemical. As to conditions: buffer, pH 7.4, 3 h.
The test system of data set [2] is MCF7. Kind of data set: Induction of ROS production in human MCF7 cells assessed as increase in green fluorescence signal at 3 uM irradiated with 480 nm 2.3 J/cm^2 light for 15 mins with 16 J 780 nm 2P laser light for 10 seconds by DCFH2-DA probe based analysis. It is filed as functional, cell-based. The essentials:
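MCF7 cells given compound at 3 μM and DCFH2DA (10 μM). Uncaged by 480 nm illumination (15 min, 2.3 J cm⁻²). DCF fluorescence imaged before and after 780 nm two-photon laser exposure (10 s, 16 J).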

For data set [3], the system named is MCF7. Kind of data set: Induction of DNA damage in human MCF7 cells assessed as double strand breaks by measuring pink foci formation in nucleus at 3 uM incubated for 2 hrs followed by irradiation with 480 nm 2.3 J/cm^2 light for 15 mins with 8 J/cm^2 UV irradiation for 5 mins by gammaH2A.X antibody/Alexa 488/DAPI staining based fluorescence analysis. The data set is classed as functional, cell-based. The essentials: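 MCF7 cells treated with compound at 3 μM, then illuminated with 480 nm (15 min, 2.3 J cm⁻²) plus UV (5 min, 8.0 J cm⁻²), or with UV alone. Left 2 h, fixed, stained with Alexa 488-tagged γH2AX antibody and DAPI counterstain. Nuclear foci imaged.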

The subject of data set [4] is Calf thymus DNA. Kind of data set: Binding affinity to calf thymus DNA assessed as red shift in absorbance spectra at 20 uM by fluorescence based analysis. As to conditions: Bos taurus. It is filed as nucleic-acid assay.
For data set [5], the system named is MCF7. Kind of data set: Photorelease activity in human MCF7 cells assessed as wintergreen release by measuring bright green fluorescence in nucleus at 3 uM incubated for 1 hr followed by illumination with 1.6 J/cm^2 for 10 mins by EGFP filter based analysis. It is filed as ADME, cell-based. As to conditions: mcf7, 1.167 h, time 70 min. An outline of the steps: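 MCF7 cells given compound (3 μM) for 1 h, washed once with PBS, imaged. DAPI filter set (ex 350–405, em 415–470 nm) used for Br-DAPI cyan signal; EGFP filter set (ex 450–495, em 500–550 nm) used for WinterGreen green signal. Cells imaged dark, then after 480 nm illumination (10 min, 1.6 J cm⁻²).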

Data set [6] relates to MCF7. Put plainly: Photocytotoxicity against human MCF7 cells cultured as […] spheroids assessed as fold reduction in diameter of tumor spheroid size at 10 uM incubated for 1 hr followed by washout and irradiation with 480 nm 2.3 J/cm^2 light for 15 mins with 8 J/cm^2 UV irradiation for 5 mins and incubated overnight by cell viability imaging kit based assay. It is filed as functional. An outline of the steps: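 MCF7 spheroids (~300 μm) grown in ultralow-attachment plates. Compound added to medium at 10 μM final for 1 h, then illuminated: 480 nm (15 min, 2.3 J cm⁻²), 480 nm plus UV (5 min, 8.0 J cm⁻²), or UV only. After overnight incubation, stained with a live/dead imaging kit; dead-cell green mean intensity and spheroid diameter assessed.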

A short description of data set [7]: Photorelease activity in PBS at pH 7.4 assessed as 3-bromo-2-(4-carbamimidoylphenyl)-1H-indole-6-carboxamidine release by measuring increase in fluorescence intensity at 50 uM in presence of CT-DNA incubated for 3 hrs under dark condition by RP-HPLC analysis. The data set is classed as functional. An outline of the steps:
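Samples at 50 μM in PBS pH 7.4 were either kept 3 h at 37 °C in the dark or illuminated 20 min at 480 nm (450–495 nm filter, 3.1 J cm⁻²). Analysed by RP-HPLC on a C18 analytical column with absorbance at 345 nm; retention times recorded. n = 2 independent samples.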

Data set [8] deals with MCF7. Put plainly: Photocytotoxicity against human MCF7 cells assessed as cell death by measuring increase in green fluorescence at 4 uM incubated for 1 hr followed by washout and irradiated with 480 nm 2.3 J/cm^2 light for 15 mins with 48 J 780 nm 2P laser light for 30 seconds by cell viability imaging kit based assay. The data set is classed as functional. The essentials:
(§1)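 MCF7 cells given compound at 4 μM. Illuminated with 480 nm light (15 min, 2.3 J cm⁻²) plus 780 nm two-photon laser (30 s, 48 J). Stained 2 h later with a live/dead imaging kit: green dead-cell stain (EGFP filter), blue total-cell stain (DAPI filter). n = 3.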

Data set [9] can be described thus: Drug localization in cytosol of human MCF7 cells assessed as increase in bright green fluorescence of wintergreen excitation at 2 uM incubated for 1 hr in dark by EGFP filter based analysis. It is filed as ADME, subcellular.
Data set [10] relates to MCF7. Put plainly: Photocytotoxicity against human MCF7 cells assessed as reduction in cell viability incubated for 1 hr followed by washout and irradiation with 480 nm 2.3 J/cm^2 light for 15 mins with 8 J/cm^2 UV irradiation for 5 mins and measured after 24 hrs by MTT assay. The data set is classed as functional. Particulars: MCF7, light or radiation study. An outline of the steps:
(§2)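 Cells (MCF7, A549, HeLa) incubated 1 h with compound (BB probes 0–32 μM, Br-DAPI 0–64 μM) and washed once. Light arms: 480 nm (15 min, 2.3 J cm⁻²) with or without UV (5 min, 8.0 J cm⁻²), or UV only; dark controls unilluminated. Cells kept overnight in growth medium, then MTT read 24 h post-treatment. CC50 taken relative to untreated cells. n = 3.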

A short description of data set [11]: Stability of compound in human A549 cells assessed as esterase-mediated 3-bromo-2-(4-carbamimidoylphenyl)-1H-indole-6-carboxamidine release by measuring cyan fluorescence at 2 uM incubated for 1 hr followed by compound washout and further incubated for 1 hr on heated microscopic stage by DAPI filter based fluorescence analysis. It is filed as ADME, cell-based. As to conditions: a549, 1 h. An outline of the steps: (§3)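 Cells incubated with compound (2 μM) for 1 h, washed once with PBS, then kept a further 1 h in the dark on a heated microscope stage. Nuclear cyan fluorescence imaged with the DAPI filter set at 0 h and 2 h time points.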

Data set [12] has as its system Calf thymus DNA. Kind of data set: Binding affinity to calf thymus DNA assessed as fold change in fluorescence quenching of 3-bromo-2-(4-carbamimidoylphenyl)-1H-indole-6-carboxamidine. It is filed as nucleic-acid assay. Particulars: Bos taurus.
Data set [13] is described as follows: Selectivity index, ratio of CC50 for photocytotoxicity against human HeLa cells irradiated with 480 nm 2.3 J/cm^2 light to CC50 for photocytotoxicity against human HeLa cells irradiated with 480 nm 2.3 J/cm^2 light and 8 J/cm^2 UV irradiation. The data set is classed as functional. The essentials:
as §2

Data set [14] has as its system MCF7. Kind of data set: Photocytotoxicity against human MCF7 cells assessed as reduction in cell viability incubated for 1 hr followed by washout and irradiation with 480 nm 2.3 J/cm^2 light for 15 mins and measured after 24 hrs by MTT assay. It is filed as functional. Particulars: MCF7, light or radiation study. The essentials: as §2
A short description of data set [15]: Stability of compound in human MCF7 cells assessed as esterase-mediated 3-bromo-2-(4-carbamimidoylphenyl)-1H-indole-6-carboxamidine release by measuring cyan fluorescence at 2 uM incubated for 1 hr followed by compound washout and further incubated for 1 hr on heated microscopic stage by DAPI filter based fluorescence analysis. It is filed as ADME, cell-based. Particulars: mcf7, 1 h. An outline of the steps:
as §3

The test system of data set [16] is MCF7. Kind of data set: Photocytotoxicity against human MCF7 cells assessed as cell death by measuring increase in green fluorescence incubated for 1 hr followed by washout and irradiated with 480 nm 2.3 J/cm^2 light for 15 mins with 48 J 780 nm 2P laser light for 30 seconds and further incubated for 2 hrs by cell viability imaging kit based assay. Particulars: dose 0-8 µM, DDE = dose-dependent effect. It is filed as functional. An outline of the steps:
as §1

Turning to `CC1=CC(C)=[N+]2C1=C(COC(=O)/N=C(\N)c1ccc3c(Br)c(-c4ccc(C(=N)N)cc4)[nH]c3c1)c1c(C)cc(C)n1[B-]2(C)C`, the Stability entry in data set [1], in [11] and in data set [15] was “Stable” throughout. Also, the result in the data set on MCF7 [2], in the data set on MCF7 [3], in the data set with Calf thymus DNA [4] and in the data set with MCF7 [8] was Active. Besides, the Drug metabolism entry in the data set on MCF7 [5] is given as “Metabolite_Notdetected”; in data set [7], “Metabolite not detected”. The “fold change (FC)” value is 5 in the data set with MCF7 [6] and 4 with Calf thymus DNA [12]. The Drug uptake entry in data set [9] was “Active”. Besides, the CC50 with MCF7 [10] was 470 nM; in the data set with MCF7 [14], 4000 nM. In [13], the Ratio is given as 2.2. Also, the Activity entry in the data set on MCF7 [16] is “Dde”.
